Reference: ChEMBL document CHEMBL4118104, “Design, Synthesis, and Evaluation of Orally Bioavailable Quinoline-Indole Derivatives as Innovative Multitarget-Directed Ligands: Promotion of Cell Proliferation in the Adult Murine Hippocampus for the Treatment of Alzheimer's Disease” (J Med Chem, 2018)
The source made the active and inactive calls. No cut-off for these calls is given here.

Tests used:
[1] = target: Amyloid-beta precursor protein (Homo sapiens) (UniProt P05067); experiment: Inhibition of amyloid beta (1 to 42) (unknown origin) self-induced aggregation at 5 uM after 48 hrs in presence of melatonin by thioflavin-T fluorescence assay relative to control
Outline: (§1)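 ThT assay of Aβ1-42 self-aggregation: Aβ1-42 25 µM with inhibitor 5 µM (5:1); three independent experiments, each in triplicate.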

[2] = test system: SH-SY5Y; experiment: Neuroprotective activity against t-BuOOH-induced oxidative stress in human SH-SY5Y cells assessed as inhibition ROS accumulation pre-incubated for 24 hrs before t-BuOOH challnge for 30 mins by DCFH-DA probe based fluorescence assay; format: functional, cell-based
Outline: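 SH-SY5Y cells; test agents at 1–0.01 µM, oxidative stress induced by tert-butyl hydroperoxide; intracellular ROS read by DCFH-DA fluorescence; at least three independent experiments in sextuplicate; EC50 derived.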

[3] = Antioxidant activity assessed as AAPH radical scavenging activity by measuring trolox equivalent at 10 to 20 uM preincubated for 10 mins followed by AAPH addition measured every min for 120 mins in presence of melatonin by ORAC-FL assay; format: functional
Outline: (§2)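 ORAC-FL: compound at 10 µM (or 20 µM) in 75 mM phosphate pH 7.4 with fluorescein (70 nM final), preincubated 10 min at 37 °C, then AAPH added. Fluorescence (ex 485/em 520) read each minute for 120 min. Net AUC converted to Trolox equivalents via a 10–100 µM Trolox curve; three independent experiments.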

[4] = target: Amyloid-beta precursor protein (Homo sapiens) (UniProt P05067); experiment: Induction of disaggregation of amyloid beta (1 to 42) (unknown origin) fibrils at compound to amyloid beta ratio of 1:1 after 48 hrs by thioflavin-T fluorescence assay relative to control
Outline: (§3)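 Aβ1-42 at 25 µM with compound at 1:1 in 50 mM PBS, pH 7.4, 37 °C, read by ThT fluorescence or by TEM. Disaggregation was done on preformed aggregates. ThT data are mean ± SD of at least three experiments.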

[5] = target: Amyloid-beta precursor protein (Homo sapiens) (UniProt P05067); experiment: Inhibition of amyloid beta (1 to 42) (unknown origin) self-induced aggregation assessed as thinner fibrils at compound to amyloid beta ratio of 1:1 after 48 hrs by TEM analysis; outline: as §3
[6] = target: Amyloid-beta precursor protein (Homo sapiens) (UniProt P05067); experiment: Induction of disaggregation of amyloid beta (1 to 42) (unknown origin) assessed as shorter aggregation at compound to amyloid beta ratio of 1:1 after 48 hrs by TEM analysis; outline: as §3
[7] = target: Amyloid-beta precursor protein (Homo sapiens) (UniProt P05067); experiment: Inhibition of amyloid beta (1 to 42) (unknown origin) self-induced aggregation assessed as less dense fibrils at compound to amyloid beta ratio of 1:1 after 48 hrs by TEM analysis; outline: as §3
[8] = Metal chelating activity assessed as compound-Fe2+ complex formation by measuring absorption spectrum at 50 uM after 30 mins by UV-Visible spectrophotometric analysis (reference value: 314 nm)
Outline: (§4)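 Ligand 50 µM alone or with 50 µM CuSO4, ZnCl2, FeSO4 or FeCl3 in 20 mM HEPES, 150 mM NaCl, pH 7.4; UV-vis absorbance spectra recorded. For Cu2+, titration at room temperature with absorbance at 338 nm gave stoichiometry.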

[9] = test system: Mus musculus; experiment: Cognition enhancement activity in double APP/PS1 transgenic Alzheimer's disease mouse model assessed as increase in number of virtual platform crossing at 30 mg/kg/day, po for 80 days by Morris water maze test; format: functional, organism-based
Outline: (§5)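 APP/PS1 mice, six months old, gavaged 30 mg/kg/day in 0.5% CMC-Na for 80 days. Probe trial was a single 90 s free swim with the platform absent; effective region is twice the platform diameter. n = 10, mean ± SD, two-way ANOVA.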

[10] = test system: Mus musculus; experiment: Cognition enhancement activity in double APP/PS1 transgenic Alzheimer's disease mouse model assessed as increase in number of effective region crossing at 30 mg/kg/day, po for 80 days by Morris water maze test; format: functional, organism-based; outline: as §5
[11] = Inhibition of Cu2+ - induced amyloid beta (1 to 42) (unknown origin) aggregation at compound/amyloid beta/Cu2+ ratio of 2:1:1 after 48 hrs by thioflavin T-based fluorometric assay relative to control; conditions: concentration not given here
Outline: (§6)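 Chelator, Aβ1-42 (25 µM) and Cu2+ at 2:1:1 in HEPES/NaCl, pH 6.6, 37 °C; inhibition measured on fresh peptide and disaggregation on preformed Cu2+-Aβ aggregates. Read by ThT fluorescence (at least three experiments) or by TEM.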

[12] = Metal chelating activity assessed as compound-Cu2+ complex formation at 50 uM after 30 mins by mass spectrometry
[13] = test system: PC-12; experiment: Induction of rat PC12 cell proliferation at 0.5 to 50 uM after 72 hrs in presence of ERK inhibitor U0126 by MTT assay; format: functional, cell-based
Outline: (§7)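 PC12 cells treated with compound together with U0126 (ERK inhibitor, 1 µM) or SB203580 (p38 inhibitor, 1 µM); survival measured by MTT, expressed as percent of control, mean ± SD of at least three experiments.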

[14] = test system: Mus musculus; experiment: Cognition enhancement activity in double APP/PS1 transgenic Alzheimer's disease mouse model assessed as decrease in escape latency at 30 mg/kg/day, po for 80 days by Morris water maze test; format: functional, organism-based
Outline: (§8)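 APP/PS1 double transgenic mice, six months old, gavaged 30 mg/kg/day in 0.5% CMC-Na for 80 days; vehicle mice and WT C57BL/6 received blank CMC-Na. Escape latency recorded daily over the training trials; n = 10, mean ± SD, two-way ANOVA.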

[15] = test system: PC-12; experiment: Induction of rat PC12 cell proliferation at 10 uM after 72 hrs by microscopic analysis; format: functional, cell-based
Outline: (§9)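 Undifferentiated PC12 cells cultured 72 h with compound at 0.5–50 µM (images at 10 µM) or with NGF 50 ng/ml, then examined under a digital microscope.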

[16] = Inhibition of Cu2+ - induced amyloid beta (1 to 42) (unknown origin) aggregation assessed as small-sized nonfibrillar amorphos amyloid beta at compound/amyloid beta/Cu2+ ratio of 2:1:1 after 48 hrs by TEM analysis; outline: as §6
[17] = target: Amyloid-beta precursor protein (Homo sapiens) (UniProt P05067); experiment: Induction of disaggregation of amyloid beta (1 to 42) (unknown origin) assessed as narrow aggregation at compound to amyloid beta ratio of 1:1 after 48 hrs by TEM analysis; outline: as §3
[18] = Metal chelating activity assessed as compound-Fe3+ complex formation by measuring absorption spectrum at 50 uM after 30 mins by UV-Visible spectrophotometric analysis (reference value: 314 nm); outline: as §4
[19] = target: Amyloid-beta precursor protein (Homo sapiens) (UniProt P05067); experiment: Inhibition of amyloid beta (1 to 42) (unknown origin) self-induced aggregation assessed as reduction in unstructured aggregates at compound to amyloid beta ratio of 1:1 after 48 hrs by TEM analysis; outline: as §3
[20] = target: Amyloid-beta precursor protein (Homo sapiens) (UniProt P05067); experiment: Induction of disaggregation of Cu2+ -associated amyloid beta (1 to 42) (unknown origin) fibrils at compound/amyloid beta/Cu2+ ratio of 2:1:1 after 48 hrs by thioflavin T-based fluorometric assay relative to control; outline: as §6
[21] = test system: PC-12; experiment: Induction of rat PC12 cell proliferation at 0.5 to 50 uM after 72 hrs by microscopic analysis; format: functional, cell-based; outline: as §9
[22] = Induction of disaggregation of Cu2+ -associated amyloid beta (1 to 42) (unknown origin) fibrils assessed as small-sized nonfibrillar amorphos amyloid beta at compound/amyloid beta/Cu2+ ratio of 2:1:1 after 48 hrs by TEM analysis; outline: as §6
[23] = test system: PC-12; experiment: Induction of rat PC12 cell proliferation at 0.5 to 50 uM after 72 hrs in presence of p38 inhibitor SB203580 by MTT assay; format: functional, cell-based; outline: as §7
[24] = target: Amyloid-beta precursor protein (Homo sapiens) (UniProt P05067); experiment: Inhibition of amyloid beta (1 to 42) (unknown origin) self-induced aggregation at compound to amyloid beta ratio of 1:1 after 48 hrs by thioflavin-T fluorescence assay relative to control; conditions: concentration not given here; outline: as §3
[25] = Metal chelating activity assessed as compound-Cu2+ complex formation by measuring absorption spectrum at 50 uM after 30 mins by UV-Visible spectrophotometric analysis (reference value: 314 nm); outline: as §4
[26] = Metal chelating activity assessed as compound-Zn2+ complex formation by measuring absorption spectrum at 50 uM after 30 mins by UV-Visible spectrophotometric analysis (reference value: 314 nm); outline: as §4
[27] = test system: Mus musculus; experiment: Cognition enhancement activity in double APP/PS1 transgenic Alzheimer's disease mouse model assessed as decrease in path searching behavior at 30 mg/kg/day, po for 80 days by Morris water maze test; format: functional, organism-based; outline: as §8
[28] = test system: Mus musculus; experiment: Induction of cell proliferation in C57BL/6 mouse hippocampal neurons in CA1 region assessed as BrdU-incorporation at 30 mg/kg, po administered via gavage for 7 days by immunohistochemical analysis (reference value: 2.3%); format: functional
Outline: (§10)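 C57BL/6 mice, 12 weeks old, n = 6, individually housed beforehand without wheels. Compound gavaged 30 mg/kg/day for 7 days with daily IP BrdU 50 mg/kg; BrdU+ cells counted by immunohistochemistry per hippocampal volume; two-way ANOVA.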

[29] = test system: Mus musculus; experiment: Induction of cell proliferation in C57BL/6 mouse hippocampal neurons in DG region assessed as BrdU-incorporation at 30 mg/kg, po administered via gavage for 7 days by immunohistochemical analysis (reference value: 2.2%); format: functional; outline: as §10
[30] = Antioxidant activity assessed as AAPH radical scavenging activity by measuring trolox equivalent at 10 to 20 uM preincubated for 10 mins followed by AAPH addition measured every min for 120 mins in presence of clioquinol by ORAC-FL assay; format: functional; outline: as §2
[31] = test system: Mus musculus; experiment: Induction of cell proliferation in C57BL/6 mouse hippocampal neurons in CA3 region assessed as BrdU-incorporation at 0.5 uL/hr, icv for 7 days by immunohistochemical analysis (reference value: 1.4%); format: functional
[32] = test system: Mus musculus; experiment: Induction of cell proliferation in C57BL/6 mouse hippocampal neurons in CA1 region assessed as BrdU-incorporation at 0.5 uL/hr, icv for 7 days by immunohistochemical analysis (reference value: 3.2%); format: functional
[33] = test system: Mus musculus; experiment: Induction of cell proliferation in C57BL/6 mouse hippocampal neurons in CA2 region assessed as BrdU-incorporation at 30 mg/kg, po administered via gavage for 7 days by immunohistochemical analysis (reference value: 2.4%); format: functional; outline: as §10
[34] = target: Amyloid-beta precursor protein (Homo sapiens) (UniProt P05067); experiment: Inhibition of amyloid beta (1 to 42) (unknown origin) self-induced aggregation at 5 uM after 48 hrs in presence of clioquinol by thioflavin-T fluorescence assay relative to control; outline: as §1
[35] = test system: Mus musculus; experiment: Induction of cell proliferation in C57BL/6 mouse hippocampal neurons in CA3 region assessed as BrdU-incorporation at 30 mg/kg, po administered via gavage for 7 days by immunohistochemical analysis (reference value: 1.5%); format: functional; outline: as §10
[36] = test system: Mus musculus; experiment: Induction of cell proliferation in C57BL/6 mouse hippocampal neurons in DG region assessed as BrdU-incorporation at 0.5 uL/hr, icv for 7 days by immunohistochemical analysis (reference value: 7.8%); format: functional
[37] = test system: Mus musculus; experiment: Induction of cell proliferation in C57BL/6 mouse hippocampal neurons in CA2 region assessed as BrdU-incorporation at 0.5 uL/hr, icv for 7 days by immunohistochemical analysis (reference value: 2.4%); format: functional

Amyloid-beta precursor protein (Homo sapiens), sequence (P05067 whole entry): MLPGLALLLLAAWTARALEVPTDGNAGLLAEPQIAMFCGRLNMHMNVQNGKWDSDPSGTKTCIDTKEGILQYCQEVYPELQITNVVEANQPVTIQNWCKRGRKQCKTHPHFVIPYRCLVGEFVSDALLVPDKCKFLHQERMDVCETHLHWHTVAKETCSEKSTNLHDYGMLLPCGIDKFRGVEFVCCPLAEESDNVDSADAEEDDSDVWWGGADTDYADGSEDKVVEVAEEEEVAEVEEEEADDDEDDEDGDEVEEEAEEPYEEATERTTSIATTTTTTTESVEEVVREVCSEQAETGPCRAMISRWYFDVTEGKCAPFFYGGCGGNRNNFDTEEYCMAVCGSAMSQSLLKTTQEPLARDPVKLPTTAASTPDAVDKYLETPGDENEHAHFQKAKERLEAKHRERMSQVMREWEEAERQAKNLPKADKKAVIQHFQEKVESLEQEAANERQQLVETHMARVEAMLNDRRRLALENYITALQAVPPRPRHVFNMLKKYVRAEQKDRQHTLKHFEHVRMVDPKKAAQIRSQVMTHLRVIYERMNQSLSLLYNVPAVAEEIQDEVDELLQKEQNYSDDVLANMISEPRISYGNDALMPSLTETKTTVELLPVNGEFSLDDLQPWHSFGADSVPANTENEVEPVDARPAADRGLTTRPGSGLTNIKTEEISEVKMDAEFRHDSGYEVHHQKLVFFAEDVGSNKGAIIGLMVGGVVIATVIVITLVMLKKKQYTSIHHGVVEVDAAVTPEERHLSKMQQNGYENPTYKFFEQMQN

Structure (SMILES) | EC50 [2] [nM] | Activity [4] [%] | Activity [9] | Activity [10] | inhibition [11] [%] | Activity [14] | Activity [15] | inhibition [16] | Activity [20] [%] | Activity [21] | Activity [22] | inhibition [24] [%] | Activity [27] | further results
Oc1c(I)cc(Cl)c2cccnc12 [CLIOQUINOL] | > 1000 |  |  |  |  |  |  |  |  |  |  |  |  | inhibition [1]: 22.5%; Activity (umolequiv/umol) [3]: 2.9
Oc1ccc2[nH]c(-c3ccc4c(Cl)cc(Cl)c(O)c4n3)cc2c1 |  | 48.5 to 72.7 | Active | Active | 85.8 | Active | Active | Active | 83.3 | Active | Active | 48.6 to 71.6 | Active | inhibition [5]: Active; Activity [6]: Active; inhibition [7]: Active; Activity [8]: 324 nm; Activity [12]: Active; Activity [13]: inactive; Activity [17]: Active; Activity [18]: 309 nm; inhibition [19]: Active; Activity [23]: inactive; Activity [25]: 338 nm; Activity [26]: 309 nm
COc1ccc2[nH]cc(CCNC(C)=O)c2c1 [MELATONIN] | > 1000 | 44.3 |  |  | 47.8 |  |  | inactive | 24 |  | inactive | 49.1 |  | Activity [28]: 3.2%; Activity [29]: 9.4%; Activity (umolequiv/umol) [30]: 2.9; Activity [31]: 1.2%; Activity [32]: 2.7%; Activity [33]: 1.6%; inhibition [34]: 22.5%; Activity [35]: 1.5%; Activity [36]: 27.4%; Activity [37]: 2.1%
Oc1c(Cl)cc(Cl)c2ccc(-c3cc4cc5c(cc4[nH]3)OCO5)nc12 |  | 48.5 to 72.7 | Active | Active |  | Active | Active |  |  | Active |  | 48.6 to 71.6 | Active | 
